Measurements from different studies.
Each line is one published result; the experiments were not run side by side.
MET D1228H: Hepatocyte growth factor receptor (MET, Homo sapiens, UniProt P08581, D1228H)
MET M1250T: Hepatocyte growth factor receptor (MET, Homo sapiens, UniProt P08581, M1250T)
MET: Hepatocyte growth factor receptor (MET, Homo sapiens, UniProt P08581)
MET Y1235D: Hepatocyte growth factor receptor (MET, Homo sapiens, UniProt P08581, Y1235D)

Compound | target | effect on | mode | method | concentration | endpoint | value
Cc1cnc(NC2CCOCC2)nc1-n1cnc(C(=O)NC(CN)c2cc(F)cc(Cl)c2)c1 (stereo not shown) | MET D1228H | enzyme activity | inhibitor | radiometric | 1 µM | remaining activity | 98%
CN1CCN(c2cnc3c(C4CCN(C(=O)c5ccc(OC(F)(F)F)cc5N)CC4)ncnc3c2)CC1 | MET M1250T | cell-free assay | – | competition with immobilised ligand | 1 µM | remaining binding | 100%
CC(C)(C)c1nc(-c2cccc(NS(=O)(=O)c3c(F)cccc3F)c2F)c(-c2ccnc(N)n2)s1 | MET | enzyme activity | inhibitor | radiometric | 1 µM | remaining activity | 89%
CN(CCCC(F)(F)F)c1nccc(-c2cnn3ncccc23)n1 | MET Y1235D | binding | – | – | 1 µM | remaining binding | 100%
NS(=O)(=O)c1cc(NC(=O)Cc2ccccc2)ccc1Oc1cccc(Cl)c1 | MET | cell-free assay | – | competition with immobilised ligand | 1 µM | remaining binding | 91%
Cc1cc(NC(=O)c2cccc3cc(-c4cccc5[nH]nc(N)c45)ccc23)ccc1F | MET | enzyme activity | inhibitor | – | 0.1 µM | activity vs control | 104%
C[C@H]1CCN(c2nccc(-c3cnn4ncccc34)n2)C1 | MET M1250T | binding | – | – | 1 µM | remaining binding | 50%
Cc1sc(C(=O)NC2COC2)cc1-n1cc(NC(=O)Nc2c(F)cccc2Cl)cn1 | MET | enzyme activity | inhibitor | – | 10 µM | remaining activity | 77%
CC/C(=N\NC(=O)NCc1cccc(O)c1)c1ccc(O)c(C)c1O | MET D1228H | enzyme activity | inhibitor | – | 0.1 µM | inhibition | -2.8%
CN(C)c1ncc(F)c(-c2cnn3ncccc23)n1 | MET Y1235D | binding | – | – | 1 µM | remaining binding | 100%
CC(C)(O)[C@H]1CC[C@H](Nc2ccc3ncc(-c4cccc(C(F)(F)F)c4)n3n2)CC1 | MET | enzyme activity | inhibitor | – | 1 µM | remaining activity | 99.8%
CC(=O)N1CCC(c2ccc(C(=O)NC(=N)N)cc2C(F)(F)F)CC1 | MET | cell-free assay | – | competition with immobilised ligand | 1 µM | remaining binding | 100%
O=C(Nc1ccc(Cl)cc1)c1ccccc1NCc1ccncc1 | MET | cell-free assay | – | – | 0.5 µM | remaining signal | 92.2%
Nc1ncnc2occ(-c3ccc(NC(=O)Nc4cc(C(F)(F)F)ccc4F)cc3)c12 | MET Y1235D | cell-free assay | – | – | 20 µM | remaining signal | 1.6%
N[C@@H]1CCN(c2nccc(-c3cnn4ncccc34)n2)C1 | MET Y1235D | binding | – | – | 1 µM | remaining binding | 100%
Oc1ccc(-c2nc(-c3ccncc3)c(-c3ccc(F)cc3)[nH]2)cc1 | MET | cell-free assay | – | – | 0.5 µM | remaining signal | 94.4%

Compound | target | effect on | mode | method | concentration | endpoint | value
c1cnn2ncc(-c3ccnc(N4CCC45COC5)n3)c2c1 | MET Y1235D | binding | – | – | 1 µM | remaining binding | 80%
Cc1ccc(C(=O)NCc2ccsc2)cc1C#Cc1cn(C(C)C)c2ncnc(N)c12 | MET | enzyme activity | inhibitor | – | 1 µM | activity vs control | 86%
O=C(O)[C@H]1[C@H](Cn2nnc3ccccc3c2=O)CC[C@@H]1C(=O)c1ccc(OCCC2CCOCC2)cc1 | MET Y1235D | cell-free assay | – | competition with immobilised ligand | 1 µM | remaining binding | 100%
CN(c1nccc(-c2cnn3ncccc23)n1)C1CC1 | MET Y1235D | binding | – | – | 1 µM | remaining binding | 100%
CC1=C(C#N)[C@@H](c2ccc3[nH]nc(C)c3c2)C(C#N)=C(c2ccc(Cl)cc2)N1 | MET Y1235D | cell-free assay | – | competition with immobilised ligand | 1 µM | remaining binding | 52.6%
O=C1Nc2ccc(Cl)cc2C1=Cc1cc(Cl)c(O)c(Cl)c1 | MET | cell-free assay | – | – | 0.5 µM | remaining signal | 96.4%
CN(C)C1CCN(CC#Cc2nn(C3CCCC3)c3nc(NCc4ccccc4)ncc23)C1 (stereo not shown) | MET | enzyme activity | inhibitor | FRET | 1 µM | inhibition | 28%
Cc1c[nH]c2nccc(Oc3c(F)cc(Nc4cc(Cl)nc(N)n4)cc3F)c12 | MET | cell-free assay | – | competition with immobilised ligand | 0.1 µM | remaining binding | 83%
CNC(=O)c1cc2c(Oc3ccc(NC(=O)C4(C(=O)Nc5ccc(F)cc5)CC4)cc3)ccnc2cc1OC | Hepatocyte growth factor receptor (MET, Homo sapiens, UniProt P08581, D1228N) | enzyme activity | inhibitor | radiometric | 1 µM | inhibition | 100%
O=S(=O)(NC1CCC(c2cc(F)ccc2F)(S(=O)(=O)c2ccc(Cl)cc2)CC1)C(F)(F)F (stereo not shown) | MET | cell-free assay | – | competition with immobilised ligand | 1 µM | remaining binding | 100%
CCN(CC)CCNC(=O)c1c(C)[nH]c(/C=C2\C(=O)Nc3ccc(F)cc32)c1C | MET | cell-free assay | – | – | 0.5 µM | remaining signal | 91%
F[C@@H]1CCN(c2nccc(-c3cnn4ncccc34)n2)C1 | MET M1250T | binding | – | – | 1 µM | remaining binding | 100%
Cc1ccc(NC(=O)c2ccc(C)c(C(F)(F)F)c2)cc1C#Cc1nn(C2CCC(O)CC2)c2ncnc(N)c12 (stereo not shown) | Hepatocyte growth factor receptor (MET, Homo sapiens, UniProt P08581, Y1230C) | cell-free assay | – | – | 10 µM | remaining signal | 139%
CC(C)CC(=O)N1CCc2nc(-c3ccc(Br)cc3)nc(N(C)Cc3ccccc3)c2C1 | MET Y1235D | cell-free assay | – | competition with immobilised ligand | 0.1 µM | remaining binding | 100%
Cc1ccc(C(=O)Nc2ccc(CN3CCN(C)CC3)c(C(F)(F)F)c2)cc1C#Cc1cnc2cccnn12 | MET | cell-free assay | – | – | 23.5 nM | remaining signal | 92%
